Reference: ChEMBL document CHEMBL1926577, “Novel 1,3,4-heterodiazole analogues: synthesis and in-vitro antitumor activity” (2012)

Legend:
Format in all cases: functional
SK-MEL-28 = experiment: Growth inhibition of human SK-MEL-28 cells at 10 uM after 48 hrs by coulter counter method; conditions: SK-MEL-28, 48 h, read-out: GI
Method in brief: (§1)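 NCI 60-cell-line panel, single dose. Compound dissolved first in DMSO, then diluted in phosphate-buffered saline so that every final dilution held under 1% DMSO. Duplicate wells received cells at 6 × 10⁴ cells/ml. Controls held PBS/DMSO at the same dilution. Plates were incubated 48 h at 37 °C under 5% CO₂. Cells were then diluted 10-fold in saline and counted on a Coulter counter, with counts corrected for the dilution. Results are given as percent growth inhibition.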

HL-60(TB) = experiment: Growth inhibition of human HL-60(TB) cells at 10 uM after 48 hrs by coulter counter method; conditions: HL-60, 48 h, read-out: GI
Method in brief: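 Single-dose screen on the NCI 60-line panel (leukemia subpanel). Compound is dissolved in DMSO and diluted in PBS, with final DMSO below 1%. Duplicate wells hold 6 × 10⁴ cells/ml at 37 °C, 5% CO₂, for 48 h. Cells are counted by Coulter counter after 10-fold saline dilution. Read-out is percent growth versus PBS/DMSO controls, expressed as % growth inhibition.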

NCI-H322M = experiment: Growth inhibition of human NCI-H322M cells at 10 uM after 48 hrs by coulter counter method; conditions: read-out: GI; method in brief: as §1
ACHN = experiment: Growth inhibition of human ACHN cells at 10 uM after 48 hrs by coulter counter method; conditions: read-out: GI; method in brief: as §1
EKVX = experiment: Growth inhibition of human EKVX cells at 10 uM after 48 hrs by coulter counter method; conditions: read-out: GI; method in brief: as §1
SNB-19 = experiment: Growth inhibition of human SNB19 cells at 10 uM after 48 hrs by coulter counter method; conditions: SNB-19, 48 h, read-out: GI; method in brief: as §1
KM12 = experiment: Growth inhibition of human KM12 cells at 10 uM after 48 hrs by coulter counter method; conditions: KM12, 48 h, read-out: GI; method in brief: as §1
PC-3 = experiment: Growth inhibition of human PC3 cells at 10 uM after 48 hrs by coulter counter method; conditions: PC-3, 48 h, read-out: GI; method in brief: as §1
BT-549 = experiment: Growth inhibition of human BT549 cells at 10 uM after 48 hrs by coulter counter method; conditions: BT-549, 48 h, read-out: GI; method in brief: as §1
SF-295 = experiment: Growth inhibition of human SF295 cells at 10 uM after 48 hrs by coulter counter method; conditions: SF-295, 48 h, read-out: GI; method in brief: as §1
NCI-H522 = experiment: Growth inhibition of human NCI-H522 cells at 10 uM after 48 hrs by coulter counter method; conditions: NCI-H522, 48 h, read-out: GI; method in brief: as §1
CCRF-CEM = experiment: Growth inhibition of human CCRF-CEM cells at 10 uM after 48 hrs by coulter counter method; conditions: read-out: GI; method in brief: as §1
HT-29 = experiment: Growth inhibition of human HT-29 cells at 10 uM after 48 hrs by coulter counter method; conditions: HT-29, 48 h, read-out: GI; method in brief: as §1
UO-31 = experiment: Growth inhibition of human UO31 cells at 10 uM after 48 hrs by coulter counter method; conditions: UO-31, 48 h, read-out: GI; method in brief: as §1
MDA-MB-435 = experiment: Growth inhibition of human MDA-MB-435 cells at 10 uM after 48 hrs by coulter counter method; conditions: MDA-MB-435, 48 h, read-out: GI; method in brief: as §1
A549 = experiment: Growth inhibition of human A549 cells at 10 uM after 48 hrs by coulter counter method; conditions: A549, 48 h, read-out: GI; method in brief: as §1
LOX IMVI = experiment: Growth inhibition of human LOXIMVI cells at 10 uM after 48 hrs by coulter counter method; conditions: read-out: GI; method in brief: as §1
TK-10 = experiment: Growth inhibition of human TK10 cells at 10 uM after 48 hrs by coulter counter method; conditions: TK-10, 48 h, read-out: GI; method in brief: as §1
IGROV-1 = experiment: Growth inhibition of human IGROV1 cells at 10 uM after 48 hrs by coulter counter method; conditions: IGROV-1, 48 h, read-out: GI; method in brief: as §1
CAKI-1 = experiment: Growth inhibition of human Caki1 cells at 10 uM after 48 hrs by coulter counter method; conditions: CAKI-1, 48 h, read-out: GI; method in brief: as §1
NCI-H23 = experiment: Growth inhibition of human NCI-H23 cells at 10 uM after 48 hrs by coulter counter method; conditions: NCI-H23, 48 h, read-out: GI; method in brief: as §1
MOLT-4 = experiment: Growth inhibition of human MOLT4 cells at 10 uM after 48 hrs by coulter counter method; conditions: MOLT-4, 48 h, read-out: GI; method in brief: as §1
NCI/ADR-RES = experiment: Growth inhibition of human NCI/ADR-RES cells at 10 uM after 48 hrs by coulter counter method; conditions: read-out: GI; method in brief: as §1
SR = experiment: Growth inhibition of human SR cells at 10 uM after 48 hrs by coulter counter method; conditions: read-out: GI; method in brief: as §1
SK-MEL-2 = experiment: Growth inhibition of human SK-MEL-2 cells at 10 uM after 48 hrs by coulter counter method; conditions: SK-MEL-2, 48 h, read-out: GI; method in brief: as §1
K562 = experiment: Growth inhibition of human K562 cells at 10 uM after 48 hrs by coulter counter method; conditions: K562, 48 h, read-out: GI; method in brief: as §1
OVCAR-8 = experiment: Growth inhibition of human OVCAR8 cells at 10 uM after 48 hrs by coulter counter method; conditions: OVCAR-8, 48 h, read-out: GI; method in brief: as §1
NCI-H226 = experiment: Growth inhibition of human NCI-H226 cells at 10 uM after 48 hrs by coulter counter method; conditions: NCI-H226, 48 h, read-out: GI; method in brief: as §1
HCT-116 = experiment: Growth inhibition of human HCT116 cells at 10 uM after 48 hrs by coulter counter method; conditions: HCT-116, 48 h, read-out: GI; method in brief: as §1
UACC-62 = experiment: Growth inhibition of human UACC62 cells at 10 uM after 48 hrs by coulter counter method; conditions: UACC-62, 48 h, read-out: GI; method in brief: as §1
U-251 = experiment: Growth inhibition of human U251 cells at 10 uM after 48 hrs by coulter counter method; conditions: U-251, 48 h, read-out: GI; method in brief: as §1
786-0 = experiment: Growth inhibition of human 786-0 cells at 10 uM after 48 hrs by coulter counter method; conditions: 786-0, 48 h, read-out: GI; method in brief: as §1
SN12C = experiment: Growth inhibition of human SN12C cells at 10 uM after 48 hrs by coulter counter method; conditions: read-out: GI; method in brief: as §1
HCT-15 = experiment: Growth inhibition of human HCT15 cells at 10 uM after 48 hrs by coulter counter method; conditions: HCT-15, 48 h, read-out: GI; method in brief: as §1
RPMI-8226 = experiment: Growth inhibition of human RPMI8226 cells at 10 uM after 48 hrs by coulter counter method; conditions: RPMI-8226, 48 h, read-out: GI; method in brief: as §1
SF-268 = experiment: Growth inhibition of human SF268 cells at 10 uM after 48 hrs by coulter counter method; conditions: SF-268, 48 h, read-out: GI; method in brief: as §1
SK-MEL-5 = experiment: Growth inhibition of human SK-MEL-5 cells at 10 uM after 48 hrs by coulter counter method; conditions: SK-MEL-5, 48 h, read-out: GI; method in brief: as §1
MDA-MB-468 = experiment: Growth inhibition of human MDA-MB-468 cells at 10 uM after 48 hrs by coulter counter method; conditions: MDA-MB-468, 48 h, read-out: GI; method in brief: as §1
SNB-75 = experiment: Growth inhibition of human SNB75 cells at 10 uM after 48 hrs by coulter counter method; conditions: SNB-75, 48 h, read-out: GI; method in brief: as §1
M14 = experiment: Growth inhibition of human M14 cells at 10 uM after 48 hrs by coulter counter method; conditions: M14, 48 h, read-out: GI; method in brief: as §1
UACC-257 = experiment: Growth inhibition of human UACC257 cells at 10 uM after 48 hrs by coulter counter method; conditions: UACC-257, 48 h, read-out: GI; method in brief: as §1
Malme-3M = experiment: Growth inhibition of human MALME-3M cells at 10 uM after 48 hrs by coulter counter method; conditions: read-out: GI; method in brief: as §1
A498 = experiment: Growth inhibition of human A498 cells at 10 uM after 48 hrs by coulter counter method; conditions: A498, 48 h, read-out: GI; method in brief: as §1
MCF7 = experiment: Growth inhibition of human MCF7 cells at 10 uM after 48 hrs by coulter counter method; conditions: MCF7, 48 h, read-out: GI; method in brief: as §1
T47D = experiment: Growth inhibition of human T47D cells at 10 uM after 48 hrs by coulter counter method; conditions: read-out: GI; method in brief: as §1

NC1=CC(N)=NC2SC(c3ccccc3)=NN12 (stereo not given)
inhibition of growth at 10 µM (SK-MEL-28): < 10%
inhibition of growth at 10 µM (HL-60(TB)): < 10%
inhibition of growth at 10 µM (NCI-H322M): < 10%
inhibition of growth at 10 µM (ACHN): < 10%
inhibition of growth at 10 µM (EKVX): < 10%
inhibition of growth at 10 µM (SNB-19): < 10%
inhibition of growth at 10 µM (KM12): < 10%
inhibition of growth at 10 µM (PC-3): < 10%
inhibition of growth at 10 µM (BT-549): < 10%
inhibition of growth at 10 µM (SF-295): < 10%
inhibition of growth at 10 µM (NCI-H522): < 10%
inhibition of growth at 10 µM (CCRF-CEM): < 10%
inhibition of growth at 10 µM (HT-29): < 10%
inhibition of growth at 10 µM (UO-31): 36.6%
inhibition of growth at 10 µM (MDA-MB-435): < 10%
inhibition of growth at 10 µM (A549): < 10%
inhibition of growth at 10 µM (LOX IMVI): < 10%
inhibition of growth at 10 µM (TK-10): < 10%
inhibition of growth at 10 µM (IGROV-1): 15.8%
inhibition of growth at 10 µM (CAKI-1): 10.7%
inhibition of growth at 10 µM (NCI-H23): < 10%
inhibition of growth at 10 µM (MOLT-4): < 10%
inhibition of growth at 10 µM (NCI/ADR-RES): < 10%
inhibition of growth at 10 µM (SR): < 10%
inhibition of growth at 10 µM (SK-MEL-2): < 10%
inhibition of growth at 10 µM (K562): < 10%
inhibition of growth at 10 µM (OVCAR-8): < 10%
inhibition of growth at 10 µM (NCI-H226): < 10%
inhibition of growth at 10 µM (HCT-116): < 10%
inhibition of growth at 10 µM (UACC-62): < 10%
inhibition of growth at 10 µM (U-251): < 10%
inhibition of growth at 10 µM (786-0): < 10%
inhibition of growth at 10 µM (SN12C): < 10%
inhibition of growth at 10 µM (HCT-15): < 10%
inhibition of growth at 10 µM (RPMI-8226): < 10%
inhibition of growth at 10 µM (SF-268): < 10%
inhibition of growth at 10 µM (SK-MEL-5): < 10%
inhibition of growth at 10 µM (MDA-MB-468): < 10%
inhibition of growth at 10 µM (SNB-75): 11.6%
inhibition of growth at 10 µM (M14): < 10%
inhibition of growth at 10 µM (UACC-257): 16.4%
inhibition of growth at 10 µM (Malme-3M): < 10%
inhibition of growth at 10 µM (A498): < 10%
inhibition of growth at 10 µM (MCF7): < 10%
inhibition of growth at 10 µM (T47D): < 10%
